Test results published in ChEMBL document CHEMBL1145959, “Design and synthesis of 8-hydroxy-[1,6]naphthyridines as novel inhibitors of HIV-1 integrase in vitro and in infected cells” (J Med Chem, 2003).
pIC50: −log10 of the molar value.

Assays:
MT4 [1] = assay: Cell culture inhibitory concentration which inhibits 95% spread of HIV infection in cell culture, using HIV-1 IIIB variant and MT-4 T-lymphoid cells; format: functional; conditions: Homo sapiens, read-out: CIC95
[2] = molecular target: Human immunodeficiency virus type 1 integrase (Human immunodeficiency virus 1, UniProt Q7ZJM1); assay: Compound was tested for its ability to inhibit the strand transfer of the integration process catalyzed by HIV integrase
Sequence of Human immunodeficiency virus type 1 integrase (Q7ZJM1 whole entry): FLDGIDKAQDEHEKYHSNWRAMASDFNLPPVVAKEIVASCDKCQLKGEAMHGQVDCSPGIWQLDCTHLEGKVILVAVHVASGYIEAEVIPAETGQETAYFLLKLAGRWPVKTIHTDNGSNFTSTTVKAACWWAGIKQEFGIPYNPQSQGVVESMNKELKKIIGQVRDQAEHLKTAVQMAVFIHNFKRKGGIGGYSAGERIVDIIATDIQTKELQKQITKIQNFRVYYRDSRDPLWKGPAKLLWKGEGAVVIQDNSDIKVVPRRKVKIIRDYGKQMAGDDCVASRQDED

MT4 [3] = assay: Cytotoxicity of compound was determined on MT-4 cells; format: functional, Homo sapiens
Outline: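 MT-4 cultures incubated 4 days with inhibitor. Toxicity scored by visual inspection for cytopathic effects: gross morphological changes, altered growth pattern, and metabolic change seen as lack of change in the medium pH indicator. Cell numbers also checked; cells typically double at least 4 times over the 4 days.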

[4] = Peak plasma level of compound (10 mg/kg) administered orally to rats after 60 min was determined; format: ADME, organism-based; parameters: dose 10 mg/kg, route oral; conditions: rat, po
Outline: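 Rats dosed orally at 10 mg/kg as a 3.0 mg/mL aqueous solution with 1% methylcellulose and 1% DMSO. Plasma concentration followed over time, with Cmax taken as the peak plasma level.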

With `O=C(c1cccc(Cc2ccccc2)c1)c1oc2cccnc2c1O` the IC95 (MT4 [1]) was > 50000 nM, the pIC50 [2] was 6.00 and the Cytotoxicity (MT4 [3]) was 12.5 µM.

In the case of `O=C(c1cc(Cc2ccccc2)cc(CN2CCCS2(=O)=O)c1)c1ncc2cccnc2c1O`, the IC95 (MT4 [1]) was 390 nM, the pIC50 [2] was 8.00 and the Cytotoxicity (MT4 [3]) was >12.5 µM. For the same compound, the Cmax [4] was 1170 nM.

For `O=c1c2cc(Cc3ccccc3)ccc2oc2ccc(O)c(O)c12`, the IC95 (MT4 [1]) was 6000 nM, the pIC50 [2] was 6.22 and the Cytotoxicity (MT4 [3]) was 3 µM.

`O=C(c1cccc(Cc2ccccc2)c1)c1ccc2cccnc2c1O` showed an IC95 (MT4 [1]) of 5000 nM and a Cytotoxicity (MT4 [3]) of 1.25 µM.

For `O=C(O)C(=O)CC(=O)c1cccc(Cc2ccccc2)c1`, the IC95 (MT4 [1]) was 1110 nM, the pIC50 [2] was 8.00 and the Cytotoxicity (MT4 [3]) was >50 µM.

With `O=C(c1cccc(Cc2ccccc2)c1)c1ncc2cccnc2c1O` the IC95 (MT4 [1]) was 6200 nM, the pIC50 [2] was 7.40 and the Cytotoxicity (MT4 [3]) was 12.5 µM.

Compound `O=C(c1cc(Cc2ccccc2)ccn1)c1ccc2cccnc2c1O` has an IC95 (MT4 [1]) of 2500 nM, a pIC50 [2] of 7.30 and a Cytotoxicity (MT4 [3]) of 2.5 µM.
